Active and inactive are the calls of the source. No cut-off for these calls is given here.
Experiments:
EA.hy 926 = assay: Antiproliferative activity against human EAhy926 cells assessed as decrease in cell viability at 0.2 to 2 uM after 24 to 48 hrs in presence of 2.5% fetal bovine serum by MTT assay; type: functional, cell-based
In short: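 EA.hy926 seeded at 4×10^3/well, adhered 24 h, and starved 4 h in 0.25% BSA medium. Then treated with compound or 0.1% v/v DMSO in medium with 2.5% FBS for 48 h. MTT 0.5 mg/mL for 4 h, A595 with 630 nm correction, cell number from a standard curve. Expressed as % of DMSO control; replicates from two independent experiments.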

[1] = Antiproliferative activity against human EAhy926 cells assessed as decrease in cell viability after 24 to 48 hrs in presence of 2.5% fetal bovine serum by MTT assay; type: functional, cell-based; settings: EA.hy 926
In short: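 EA.hy926 in DMEM with 2.5% FBS exposed 48 h to serial 1:2 compound dilutions spanning 0.125–50 μM. Viable cells measured by MTT (0.5 mg/mL, 4 h, A595/630 nm). IC50 (mean ± SEM) fitted by non-linear regression from eight or more points.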

HUVEC [2] = assay: Inhibition of VEGF-165-induced HUVEC chemotactic migration at 0.2 to 2 uM after 6 hrs by transwell assay; type: functional, cell-based; settings: Homo sapiens
In short: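 Serum-starved HUVEC were pre-treated overnight with compound or vehicle in 5% FBS medium. Cells were then seeded at 6×10^4 per upper Transwell chamber (8 µm pores) and migrated for 6 h toward VEGF-165 (50 ng/mL) or starvation medium. Migrated cells were ethanol-fixed, stained with H&E and counted in five fields per well. Results are % of control from at least two independent experiments.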

HUVEC [3] = assay: Antiangiogenic activity in HUVEC assessed as inhibition of VEGF-165-induced tube formation at 0.2 to 2 uM after 24 hrs by matrigel assay; type: functional, cell-based; settings: Homo sapiens
In short: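 HUVEC seeded at 2×10^4 cells/well on growth factor-reduced Matrigel after pre-starvation, then given compound or vehicle (up to 0.1% v/v DMSO), with or without VEGF-165, for 24 h. Fixed in ice-cold ethanol and stained with haematoxylin-eosin. Tube-like structures counted in at least 5 fields/well and expressed as % of vehicle control; replicates from two independent experiments.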

HUVEC [4] = assay: Inhibition of total protein tyrosine kinase activity in serum-starved HUVEC at 1 to 4 uM after 2 hrs; type: cell-based; settings: Homo sapiens
[5] = molecular target: Vascular endothelial growth factor receptor 2 (Homo sapiens) (UniProt P35968); assay: Inhibition of VEGF-165-induced VEGFR2 autophosphorylation at Tyr1175 in serum-starved HUVEC at 2 uM preincubated for 2 hrs followed by VEGF-165 induction measured after 5 mins by Western blot analysis; type: cell-based
Chain of Vascular endothelial growth factor receptor 2 (Homo sapiens) (P35968 whole entry): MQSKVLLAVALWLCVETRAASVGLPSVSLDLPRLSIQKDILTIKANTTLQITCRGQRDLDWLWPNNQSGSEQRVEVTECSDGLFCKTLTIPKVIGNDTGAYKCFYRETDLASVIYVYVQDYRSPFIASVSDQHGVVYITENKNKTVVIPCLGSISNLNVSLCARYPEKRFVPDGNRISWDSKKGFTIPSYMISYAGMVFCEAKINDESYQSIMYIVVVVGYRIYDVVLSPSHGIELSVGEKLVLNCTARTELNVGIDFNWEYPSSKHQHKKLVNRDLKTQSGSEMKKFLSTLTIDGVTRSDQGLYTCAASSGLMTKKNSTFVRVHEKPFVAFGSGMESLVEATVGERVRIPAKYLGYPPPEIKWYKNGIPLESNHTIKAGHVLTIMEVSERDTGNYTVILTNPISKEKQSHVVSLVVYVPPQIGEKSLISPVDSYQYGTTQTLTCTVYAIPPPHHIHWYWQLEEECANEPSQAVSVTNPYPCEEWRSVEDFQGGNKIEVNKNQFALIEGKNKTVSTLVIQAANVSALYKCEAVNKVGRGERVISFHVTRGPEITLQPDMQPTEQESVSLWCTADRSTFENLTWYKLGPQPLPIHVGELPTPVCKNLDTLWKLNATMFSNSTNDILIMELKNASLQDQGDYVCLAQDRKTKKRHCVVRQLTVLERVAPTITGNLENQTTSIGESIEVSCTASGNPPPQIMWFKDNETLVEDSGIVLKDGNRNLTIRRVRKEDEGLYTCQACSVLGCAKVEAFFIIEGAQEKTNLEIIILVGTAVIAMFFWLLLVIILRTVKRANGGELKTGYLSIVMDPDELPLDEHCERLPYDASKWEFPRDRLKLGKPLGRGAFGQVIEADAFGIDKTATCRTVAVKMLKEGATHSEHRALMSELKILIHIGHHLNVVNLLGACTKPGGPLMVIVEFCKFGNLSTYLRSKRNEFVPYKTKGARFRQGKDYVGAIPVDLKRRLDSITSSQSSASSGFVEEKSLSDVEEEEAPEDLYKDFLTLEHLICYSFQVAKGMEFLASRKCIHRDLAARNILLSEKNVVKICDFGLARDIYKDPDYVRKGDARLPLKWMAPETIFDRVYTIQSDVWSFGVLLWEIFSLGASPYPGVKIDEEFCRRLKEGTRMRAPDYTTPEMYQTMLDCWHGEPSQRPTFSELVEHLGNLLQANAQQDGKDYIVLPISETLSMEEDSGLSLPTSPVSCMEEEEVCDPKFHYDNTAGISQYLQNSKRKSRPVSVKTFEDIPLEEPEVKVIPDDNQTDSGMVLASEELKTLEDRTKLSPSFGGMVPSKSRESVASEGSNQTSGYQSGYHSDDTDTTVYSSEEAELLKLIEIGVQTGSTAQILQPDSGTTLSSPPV
In short: (§1)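 Serum-starved HUVEC were given 2 µM compound or vehicle for 2 h, then VEGF-165 (50 ng/mL) or PBS for 5 min. Lysates with equal protein were run on SDS-PAGE and immunoblotted for phospho-VEGFR2 (Tyr951, 996, 1056, 1175), p-AKT Ser473, p-ERK1/2 and the total proteins. Detection was by ECL with densitometry. Phospho signals were normalized to total protein, n = 3.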

[6] = Effect on total VEGFR2 levels in VEGF-165-induced serum-starved HUVEC at 2 uM preincubated for 2 hrs followed by VEGF-165 induction measured after 5 mins by Western blot analysis; type: cell-based; settings: human; in short: as §1
[7] = molecular target: Vascular endothelial growth factor receptor 2 (Homo sapiens) (UniProt P35968); assay: Inhibition of VEGF-165-induced VEGFR2 autophosphorylation in serum-starved HUVEC assessed as decrease in AKT phosphorylation at 2 uM preincubated for 2 hrs followed by VEGF-165 induction measured after 5 mins by Western blot analysis; type: cell-based; in short: as §1
[8] = molecular target: Vascular endothelial growth factor receptor 2 (Homo sapiens) (UniProt P35968); assay: Inhibition of VEGF-165-induced VEGFR2 autophosphorylation in serum-starved HUVEC assessed as decrease in ERK1/2 phosphorylation at 2 uM preincubated for 2 hrs followed by VEGF-165 induction measured after 5 mins by Western blot analysis; type: cell-based; in short: as §1
Lewis lung carcinoma [9] = assay: Antitumor activity against mouse LLC cells allografted in C57BL/6 mouse assessed as tumor growth inhibition at 0.2 mg/kg, ip administered thrice a week for 2 weeks starting 24 hrs before tumor implantation measured every other day of compound dosing by electronic caliper-based method; type: functional, organism-based
In short: (§2)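 Male 6–8 week C57BL/6 mice (groups of 5–6) inoculated sc in the right flank with 5×10^5 LLC cells. Compound (0.2 mg/kg) or DMSO vehicle given ip thrice weekly for 2 weeks, starting 24 h before implantation. Tumors measured by caliper every other day. At end-point, anti-CD31 IHC (1:100) of tumor sections, with immunoreactive cells counted in six high-power fields.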

Mus musculus = assay: Toxicity in C57BL/6 mouse allografted with mouse LLC cells at 0.05 to 0.2 mg/kg, ip administered thrice a week for 2 weeks starting 24 hrs before tumor implantation by clinical test; type: organism-based; settings: in vivo
In short: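 Male C57BL/6 mice, 6–8 weeks old, in groups of 5–6, received 5×10^5 LLC cells sc in the right flank. Compound (0.05–0.2 mg/kg) or DMSO vehicle was given ip thrice weekly for 2 weeks, starting 24 h before implantation. Mice were weighed and examined clinically every other day. At end-point, kidney, lung, spleen, liver and heart sections were H&E-stained and examined microscopically.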

Lewis lung carcinoma [10] = assay: Antiangiogenic activity in mouse LLC cells allografted in C57BL/6 mouse assessed as decrease of microvessel density in tumor at 0.2 mg/kg, ip administered thrice a week for 2 weeks starting 24 hrs before tumor implantation measured post last dose by IHC analysis; type: functional, organism-based; in short: as §2
HUVEC [11] = assay: Effect on KIF20A gene expression in serum-starved HUVEC after 6 hrs by microarray analysis relative to control; type: functional, Homo sapiens
In short: (§3)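 Confluent, serum-starved HUVEC (pooled from 3–5 donors, passage ≤4) treated with 2 μM compound or vehicle with 2.5% FBS for 6 h or 24 h. Total RNA hybridized to Illumina Human-HT12 arrays. Data were background-corrected, vst-transformed and rsn-normalized. Hits called by moderated paired t-test versus DMSO-treated cells, p < 0.05 and log2 fold change >|0.5|.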

HUVEC [12] = assay: Effect on RNA28S5 gene expression in serum-starved HUVEC after 6 hrs by microarray analysis relative to control; type: functional, Homo sapiens
In short: (§4)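 Serum-starved confluent HUVEC (pooled from 3–5 donors, passage ≤4) were treated with 2 μM compound or vehicle in 2.5% FBS for 6 h or 24 h, and total RNA was isolated. Hybridization was on Illumina Human-HT12. Data were processed with bgAdjust, vst and rsn normalization. Changes versus DMSO were called by moderated paired t-test at p < 0.05 and |log2 fold change| > 0.5.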

HUVEC [13] = assay: Effect on RNU1-3 gene expression in serum-starved HUVEC after 6 hrs by microarray analysis relative to control; type: functional, Homo sapiens; in short: as §4
HUVEC [14] = assay: Effect on GNG12 gene expression in serum-starved HUVEC after 24 hrs by microarray analysis relative to control; type: functional, Homo sapiens; in short: as §3
HUVEC [15] = assay: Effect on KIF20A gene expression in serum-starved HUVEC after 24 hrs by microarray analysis relative to control; type: functional, Homo sapiens; in short: as §3
HUVEC [16] = assay: Effect on RNU1-3 gene expression in serum-starved HUVEC after 24 hrs by microarray analysis relative to control; type: functional, Homo sapiens; in short: as §4

| Structure (SMILES) | Activity (EA.hy 926) | IC50 [1] | inhibition (HUVEC [2]) | inhibition (HUVEC [3]) | inhibition (HUVEC [4]) | inhibition [5] | Activity [6] | inhibition [7] | inhibition [8] | TGI (Lewis lung carcinoma [9]) | Activity (Mus musculus) | Activity (Lewis lung carcinoma [10]) | log2FC (HUVEC [11]) | log2FC (HUVEC [12]) | log2FC (HUVEC [13]) | log2FC (HUVEC [14]) | log2FC (HUVEC [15]) | log2FC (HUVEC [16]) |
| --- | --- | --- | --- | --- | --- | --- | --- | --- | --- | --- | --- | --- | --- | --- | --- | --- | --- | --- |
| COc1ccc(Cn2nc(-c3ccccc3)c3cc(Cl)nc(N4CCNCC4)c32)cc1 | Active | 4.3 µM | Active | Active | Active | Active | Non-Toxic | Active | Active | Active | Non-Toxic | Active | -0.1005 | -0.7662 | -0.5393 | 0.2465 | -0.5549 | -0.1906 |
| COc1ccc(Cn2nc(-c3ccccc3)c3cc(Nc4ccc(N5CCN(C)CC5)cc4)nc(N4CCN(C)CC4)c32)cc1 | Active | 7.2 µM | Active | Active | Active | Active | Non-Toxic | Active | Active | Active | Non-Toxic | Active | -0.1216 | -1.164 | -0.5806 | 0.1566 | -0.9386 | 0.1009 |
| COc1ccc(Cn2nc(-c3ccccc3)c3cc(Nc4ccc(N5CCN(C)CC5)cc4)nc(N4CCNCC4)c32)cc1 | Active | 12 µM | Active | Active | Active | Active | Non-Toxic | Active | Active | Active | Non-Toxic | Active | -0.0473 | -0.6261 | -0.5169 | 0.1458 | -0.5596 | 0.1133 |

Source: ChEMBL document CHEMBL3856209, “Novel pyrazolopyridine derivatives as potential angiogenesis inhibitors: Synthesis, biological evaluation and transcriptome-based mechanistic analysis” (Eur J Med Chem, 2016)
